Test results reported in article PMC8341804 (RSC Chemical Biology, 2021).

What was measured:
[1] = tested on: PC-3 cells; assay: PMA induced cytoskeletal remodeling assay; type: cell-based; conditions: PC-3, serum starved 24 h, 5 μM peptide 4 h, 500 nM PMA 45 min
[2] = tested on: PKC; assay: PKC substrate phosphorylation assay; type: cell-based; conditions: serum starved PC-3, 1, 2.5, 5 μM peptide 4 h, PMA 5 min; n = 3
In short: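 Serum-starved PC-3 cells were exposed to the test compound (1, 2.5 or 5 μM) or DMSO vehicle for 4 h. A catalytic PKC inhibitor reference was given at 500 nM for 90 min. Cells were then stimulated with 500 nM PMA for 5 min, harvested and analysed by western blot for PKC substrate phosphorylation; n = 3.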

[3] = tested on: PC-3 cells; assay: Peptide uptake assay; type: cell-based; conditions: 5 μM FAM-labeled peptide, 4 h, fixed cells, fluorescence microscopy
In short: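 PC-3 cells were incubated with 5 μM 5(6)-carboxyfluorescein-labeled test compound for four hours, then imaged by fluorescence microscopy to assess intracellular distribution.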

[4] = biological target: Protein kinase C alpha type (Homo sapiens, UniProt P17252); assay: Proteomic mass spectrometry of biotin-streptavidin pulldown; type: binding; conditions: 5 µM biotin labeled peptide, A549 lysate, LC-MS/MS
In short: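 Cell lysates were incubated for four hours with 5 μM biotin-labeled test compound or the corresponding scrambled control, with DMSO-treated lysate as negative control. Streptavidin–agarose beads were used for pulldown, and the eluates were analysed by mass spectrometry.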

| Substance | cell morphology after PMA stimulation (phase contrast) [1] | phosphorylated PKC substrates (anti-PKC p-Serine substrate western blot) [2] | cellular uptake / cell permeability [3] | Present in pulldown: Protein kinase C alpha type (PRKCA) [4] |
| --- | --- | --- | --- | --- |
| (5/6 FAM) - β-Ala - KAS(Nle)LCFKRRK*AAK*LK (sidechain bridge or staple) [CSTAD5] | predominantly maintained a flat, elongated morphology | dose dependent reduction | considerable permeation | present |
| (5/6 FAM) - β-Ala - KAS(Nle)LCFKRRKK*AKA*K (sidechain bridge or staple) [CSTAD6] | predominantly maintained a flat, elongated morphology | dose dependent reduction | considerable permeation | – |
